Data: ChEMBL document CHEMBL3758101, “Synthesis and biological evaluation of fluorinated 1,5-diarylpyrrole-3-alkoxyethyl ether derivatives as selective COX-2 inhibitors endowed with anti-inflammatory activity” (Eur J Med Chem, 2016)
Calls of active or inactive are those of the source.

Assays:
Rattus norvegicus [1] = test: Antiinflammatory activity in Sprague-Dawley rat model of carrageenan-induced […] at 10 mg/kg, po administered 2 hrs post carrageenan challenge measured after 120 mins by […] (reference value: 34.5 +/- 4.4 ml); assay type: functional
Rattus norvegicus [2] = test: Antiinflammatory activity in Sprague-Dawley rat model of carrageenan-induced paw edema assessed as volume of paw edema at 20 mg/kg, po administered 2 hrs post carrageenan challenge measured after 60 mins by plethysmometry (reference value: 2.73 +/- 0.07 ml); assay type: functional
Mus musculus [3] = test: Antinociceptive activity in CD1 albino mouse model of acetic acid-induced visceral pain assessed as number of writhes at 20 mg/kg, po pretreated for 60 mins before acetic acid challenge measured after 5 mins (reference value: 32.5 +/- 2.4); assay type: functional
Mus musculus [4] = test: Antinociceptive activity in CD1 albino mouse model of acetic acid-induced visceral pain assessed as number of writhes at 20 mg/kg, po pretreated for 30 mins before acetic acid challenge measured after 5 mins (reference value: 30.5 +/- 1.7); assay type: functional
Rattus norvegicus [5] = test: Antiinflammatory activity in Sprague-Dawley rat model of carrageenan-induced paw edema assessed as paw volume at 20 mg/kg, po administered 2 hrs post carrageenan challenge measured after 30 mins by plethysmometry (reference value: 34.1 +/- 2.3 ml); assay type: functional
Rattus norvegicus [6] = test: Antiinflammatory activity in Sprague-Dawley rat model of carrageenan-induced paw edema assessed as volume of paw edema at 3 mg/kg, po administered 2 hrs post carrageenan challenge measured after 60 mins by plethysmometry (reference value: 2.73 +/- 0.07 ml); assay type: functional
Rattus norvegicus [7] = test: Antihyperalgesic effect in Sprague-Dawley rat model of monosodium iodoacetate-induced osteoarthritis assessed as withdrawal threshold at 20 mg/kg, ip administered 14 days post MIA challenge measured after 90 mins by paw pressure test (reference value: 37.8 +/- 3.1 g); assay type: functional
How it was run: (§1)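 Male Sprague–Dawley rats (200–250 g). MIA (2 mg/25 µL) was injected into the left tibiotarsal joint on day 0 under 2% isoflurane; controls received 25 µL saline. On day 14 compound or vehicle was given at time 0. Paw pressure threshold (g) was read with an analgesimeter using a blunt conical probe on the dorsal paw at 30, 60, 90 and 120 min. Mean ± s.e.m., 6 rats.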

Rattus norvegicus [8] = test: Antihyperalgesic effect in Sprague-Dawley rat model of monosodium iodoacetate-induced osteoarthritis assessed as withdrawal threshold at 10 mg/kg, ip administered 14 days post MIA challenge measured after 90 mins by paw pressure test (reference value: 37.8 +/- 3.1 g); assay type: functional; how it was run: as §1
Mus musculus [9] = species: Mus musculus; test: Selectivity ratio of IC50 for mouse COX-1 to IC50 for mouse COX-2
How it was run: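 In J774 cells, the ratio was taken as COX-1 IC50 over COX-2 IC50. COX-1 activity: 15 min compound pretreatment, then 30 min with 15 µM arachidonic acid. COX-2 activity: 24 h LPS (10 µg/mL) induction with compound. PGE2 was measured by RIA in both; IC50 values came from sigmoidal fits of three experiments.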

Mus musculus [10] = test: Antinociceptive activity in CD1 albino mouse model of acetic acid-induced visceral pain assessed as number of writhes at 3 mg/kg, po pretreated for 60 mins before acetic acid challenge measured after 5 mins (reference value: 32.5 +/- 2.4); assay type: functional
Rattus norvegicus [11] = test: Antihyperalgesic effect in Sprague-Dawley rat model of monosodium iodoacetate-induced osteoarthritis assessed as withdrawal threshold at 20 mg/kg, ip administered 14 days post MIA challenge measured after 30 mins by paw pressure test (reference value: 37.8 +/- 3.3 g); assay type: functional; how it was run: as §1
Rattus norvegicus [12] = test: Antihyperalgesic activity in Sprague-Dawley rat model of carrageenan-induced inflammatory pain assessed as paw pressure threshold at 20 mg/kg, po administered 2 hrs post carrageenan challenge measured after 60 mins by paw pressure test (reference value: 35.4 +/- 3.6 g)
Rattus norvegicus [13] = test: Antihyperalgesic effect in Sprague-Dawley rat model of monosodium iodoacetate-induced osteoarthritis assessed as withdrawal threshold at 3 mg/kg, ip administered 14 days post MIA challenge measured after 120 mins by paw pressure test (reference value: 39.2 +/- 4 g); assay type: functional; how it was run: as §1
Rattus norvegicus [14] = test: Antihyperalgesic effect in Sprague-Dawley rat model of monosodium iodoacetate-induced osteoarthritis assessed as withdrawal threshold at 3 mg/kg, ip administered 14 days post MIA challenge measured after 90 mins by paw pressure test (reference value: 37.8 +/- 3.1 g); assay type: functional; how it was run: as §1
Rattus norvegicus [15] = test: Antihyperalgesic activity in Sprague-Dawley rat model of carrageenan-induced inflammatory pain assessed as paw pressure threshold at 20 mg/kg, po administered 2 hrs post carrageenan challenge measured after 120 mins by paw pressure test (reference value: 34.5 +/- 4.4 g)
Rattus norvegicus [16] = test: Antiinflammatory activity in Sprague-Dawley rat model of carrageenan-induced […] at 10 mg/kg, po administered 2 hrs post carrageenan challenge measured after 30 mins by […] (reference value: 34.1 +/- 2.3 ml); assay type: functional
Rattus norvegicus [17] = test: Antihyperalgesic effect in Sprague-Dawley rat model of monosodium iodoacetate-induced osteoarthritis assessed as withdrawal threshold at 20 mg/kg, ip administered 14 days post MIA challenge measured after 120 mins by paw pressure test (reference value: 39.2 +/- 4 g); assay type: functional; how it was run: as §1
HaCaT [18] = test: Antiproliferative activity against human HaCaT cells after 24 hrs by BrdU incorporation assay; assay type: functional, cell-based
How it was run: (§2)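 HaCaT human keratinocytes were grown in high-glucose DMEM with 10% FBS and 2 mM L-glutamine at 37 °C and 5% CO2 to 80% confluency. Cells were treated 24 h with compound at 1, 10 or 50 µM (final DMSO ≤0.1%). Proliferation was read by BrdU incorporation as % of DMSO control; three experiments.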

HaCaT [19] = test: Antiproliferative activity against human HaCaT cells at 10 uM after 24 hrs by BrdU incorporation assay; assay type: functional, cell-based; how it was run: as §2

Work on `Cc1c(CCOCCCF)cc(-c2ccc(S(C)(=O)=O)cc2)n1-c1ccc(F)cc1` yielded an Activity (Rattus norvegicus [1]) of 38.1 g, an Activity (Rattus norvegicus [2]) of 2.06 mL and an Activity (Mus musculus [3]) of 16.9. The Activity (Mus musculus [4]) was 10.7, the Activity (Rattus norvegicus [5]) was 53.9 g and the Activity (Rattus norvegicus [6]) was 2.38 mL. For the same compound, the Activity (Rattus norvegicus [7]) was 43.8 g, the Activity (Rattus norvegicus [8]) was 44.3 g and the Ratio IC50 (Mus musculus [9]) was over 14300. For the same compound, the Activity (Mus musculus [10]) was 24.6, the Activity (Rattus norvegicus [11]) was 51.3 g and the Activity (Rattus norvegicus [12]) was 56.3 g. For the same compound, the Activity (Rattus norvegicus [13]) was 39 g, the Activity (Rattus norvegicus [14]) was 42.4 g and the Activity (Rattus norvegicus [15]) was 35.5 g. The Activity (Rattus norvegicus [16]) was 51.7 g, the Activity (Rattus norvegicus [17]) was 37.1 g and the Activity (HaCaT [18]) was “Dose-dependent effect”. For the same compound, the Activity (HaCaT [19]) was “Active”.
